A short description of series [1]: Cmax in perfused Sprague-Dawley rat brain at 30 mg/kg, iv after 0.25 hrs. In kind it is ADME, organism-based. Also on record: dose 30 mg/kg, route intravenous. The method in brief:
(§1)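 Nonfasted adult rats received 30 mg/kg in aqueous 0.9% NaCl (pH 4.0) by slow tail-vein injection over 20–30 s. Groups were sampled at 5 min and 0.25, 0.5, 1, 2, 4 and 8 h, with 4–5 rats per time point, under terminal isoflurane. Blood was taken by heart puncture and CSF from the cisterna magna. Brains were homogenized either unperfused or after transcardial saline perfusion. Samples were assayed by LC-MS/MS, and pooled composite data were analyzed noncompartmentally.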

In series [2] the test system is Cerebrospinal fluid. The series is described as follows: Cmax in non-perfused Sprague-Dawley rat cerebrospinal fluid assessed as active metabolite oseltamivir carboxylate level at 30 mg/kg, iv. In kind it is ADME, organism-based. Details: dose 30 mg/kg, route intravenous; call rule not given here. As to conditions: in vivo, BLD = below limit of detection. The method in brief:
as §1

The subject of series [3] is Plasma. In words: AUC (0 to 8 hrs) after iv dose in non-perfused Sprague-Dawley rat plasma assessed as active metabolite oseltamivir carboxylate level at 30 mg/kg. As to conditions: in vivo.
Series [4] concerns Plasma. The series is described as follows: AUC (0 to 8 hrs) after iv dose in perfused Sprague-Dawley rat plasma assessed as active metabolite oseltamivir carboxylate level at 30 mg/kg. The settings on record: in vivo.
Series [5] has as its system Brain. In words: Terminal half life in non-perfused Sprague-Dawley rat brain assessed as active metabolite oseltamivir carboxylate level at 30 mg/kg, iv. The settings on record: in vivo. In kind it is ADME, organism-based. Also on record: dose 30 mg/kg, route intravenous. An outline of the steps: (§2)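 Nonfasted Sprague-Dawley rats given 30 mg/kg i.v. in 0.9% NaCl pH 4.0 by tail vein over 20–30 s. Terminal sampling under isoflurane at 5 min, 0.25, 0.5, 1, 2, 4 and 8 h (4–5 rats/time): plasma, CSF, and brain homogenate, with or without saline perfusion. LC-MS/MS. t1/2, Vss and ratios from noncompartmental analysis of pooled composite concentrations.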

The subject of series [6] is Brain. In words: AUC (0 to 8 hrs) after iv dose in non-perfused Sprague-Dawley rat brain assessed as active metabolite oseltamivir carboxylate level at 30 mg/kg. As to conditions: in vivo.
The nature of series [7]: Ratio of drug level in brain to plasma in non-perfused Sprague-Dawley rat at 30 mg/kg, iv. In kind it is ADME, organism-based. Also on record: dose 30 mg/kg, route intravenous. As to conditions: brain and plasma, read-out: BPR. The method in brief: as §2
Series [8] deals with Plasma. The series is described as follows: Terminal half life in perfused Sprague-Dawley rat plasma assessed as active metabolite oseltamivir carboxylate level at 30 mg/kg, iv. It is filed as ADME, organism-based. Also on record: dose 30 mg/kg, route intravenous. The settings on record: in vivo. An outline of the steps:
as §2

Series [9] relates to Brain. In words: Cmax in non-perfused Sprague-Dawley rat brain assessed as active metabolite oseltamivir carboxylate level at 30 mg/kg, iv. In kind it is ADME, organism-based. Details: dose 30 mg/kg, route intravenous. As to conditions: in vivo. The method in brief: as §1
Series [10] concerns Cerebrospinal fluid. In words: Cmax in perfused Sprague-Dawley rat cerebrospinal fluid assessed as active metabolite oseltamivir carboxylate level at 30 mg/kg, iv. As to conditions: in vivo, BLD = below limit of detection. In kind it is ADME, organism-based. Also on record: dose 30 mg/kg, route intravenous. The method in brief:
as §1

Series [11] concerns Brain. In words: Cmax in perfused Sprague-Dawley rat brain assessed as active metabolite oseltamivir carboxylate level at 30 mg/kg, iv. As to conditions: in vivo. Details: dose 30 mg/kg, route intravenous. In kind it is ADME, organism-based. The method in brief: as §1
The nature of series [12]: Cmax ratio in cerebrospinal fluid to plasma in perfused Sprague-Dawley rat at 30 mg/kg, iv. Also on record: dose 30 mg/kg, route intravenous. As to conditions: cerebrospinal fluid and plasma. It is filed as ADME, organism-based, CSF/Plasma. The method in brief: as §1
Series [13] relates to LLC-PK1. In words: Permeability from apical to basolateral side of pig LLC-PK1 cells over expressing human MDR1. In kind it is ADME, cell-based, Sus scrofa. The method in brief: (§3)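 P-gp-transfected LLC-PK1 monolayers received [14C]oseltamivir (0.1–10 mM) plus Lucifer yellow on the apical or basolateral donor side, with or without 1 µM elacridar. Incubation was at 37°C under 5% CO2. The acceptor side was sampled at 0.5–3 h and counted by scintillation. Pe was taken from the 3 h point, without correction for marker flux. Three inserts were used per condition and averaged.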

Series [14] is described as follows: Prodrug conversion in 7 days old female rat liver S9 fractions assessed as paranitrophenol generation rate assessed per mg of protein per min. It is filed as ADME, subcellular, S9 fraction.
For series [15], the system named is LLC-PK1. In words: Permeability from basolateral to apical side of pig LLC-PK1 cells over expressing human MDR1. It is filed as ADME, cell-based, Sus scrofa. The method in brief: as §3
Series [16] can be described thus: Prodrug conversion in human brain S9 fractions assessed as oseltamivir carboxylate generation rate assessed per mg of protein per min. It is filed as ADME. An outline of the steps: (§4)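 S9 from brain or liver (rat S9 made by homogenizing tissue in ~4 ml Tris-sucrose buffer per g, supernatant after 9,000 × g at 10°C; pooled human brain and liver S9 also used), protein by bicinchoninic acid assay. Oseltamivir: triplicate, 10 μM 14C-oseltamivir final, 1.0 mg S9 protein, 100 mM Tris-HCl pH 7.4, 30 min at 37°C, quenched with TCA-acetonitrile.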

Series [17] concerns Plasma. The series is described as follows: AUC (0 to infinity) in non-perfused Sprague-Dawley rat plasma at 30 mg/kg. As to conditions: in vivo, iv.
Series [18] is described as follows: Prodrug conversion in commercial brain S9 fractions assessed as conversion of oseltamivir to oseltamivir carboxylate. In kind it is ADME. The method in brief: as §4
Series [19] can be described thus: Prodrug conversion in human brain S9 fractions assessed as conversion of oseltamivir to oseltamivir carboxylate. It is filed as ADME. The method in brief:
as §4

A short description of series [20]: Prodrug conversion in 7 days old female rat brain S9 fractions assessed as conversion of oseltamivir to oseltamivir carboxylate. In kind it is ADME, tissue-based. The method in brief: as §4
Series [21] is described as follows: Prodrug conversion in commercial liver S9 fractions assessed as conversion of oseltamivir to oseltamivir carboxylate. It is filed as ADME, subcellular, Liver S9 fraction. The method in brief:
as §4

The nature of series [22]: Prodrug conversion in human liver S9 fractions assessed as conversion of oseltamivir to oseltamivir carboxylate. In kind it is ADME, subcellular, S9 fraction. An outline of the steps:
as §4

Series [23] in a line: Prodrug conversion in 7 days old female rat liver S9 fractions assessed as oseltamivir carboxylate generation rate assessed per mg of protein per min. In kind it is ADME, subcellular, S9 fraction. An outline of the steps:
as §4

Series [24] is described as follows: Prodrug conversion assessed as oseltamivir carboxylate level in presence of Sf9 cell culture supernatant expressing human recombinant HCE1 after 30 mins. As to conditions: sf9, 0.5 h. In kind it is ADME. An outline of the steps:
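Culture supernatants from baculovirus-infected Sf9 cells (day 5–7; 1.0 mg/ml protein) were incubated in triplicate with 10 µM 14C-oseltamivir in 100 mM Tris-HCl at 37°C for 30 min. Reactions were quenched with TCA-acetonitrile, then analyzed by HPLC with fraction scintillation counting. Conversion was calculated as OC radioactivity over total radioactivity, corrected for no-enzyme hydrolysis. Wild-type virus and liver S9 served as controls.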

Series [25] is described as follows: Prodrug conversion in 42 days old male rat liver S9 fractions assessed as conversion of oseltamivir to oseltamivir carboxylate. In kind it is ADME, subcellular, S9 fraction. An outline of the steps:
(§5)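 Rat brain or liver S9 (9,000 × g supernatant; 1.0 mg protein) was incubated in triplicate with 10 µM 14C-oseltamivir (final) in 100 mM Tris-HCl pH 7.4 for 30 min at 37°C. Reactions were quenched with TCA-acetonitrile, and the fraction converted to OC was measured by radioflow HPLC with fractionation. Rate was calculated as (pmol/ml substrate × fraction hydrolyzed)/(mg protein/ml × time), minus the no-protein background.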

The nature of series [26]: Prodrug conversion in 7 days old male rat liver S9 fractions assessed as conversion of oseltamivir to oseltamivir carboxylate. It is filed as ADME, subcellular, S9 fraction. The method in brief:
as §4

The nature of series [27]: Prodrug conversion in 42 days old female rat brain S9 fractions assessed as paranitrophenol generation rate assessed per mg of protein per min. It is filed as ADME, tissue-based. An outline of the steps: (§6)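 Control esterase activity was measured by incubating 100 µM p-nitrophenyl acetate (final) with 0.05 mg rat brain or liver S9 protein in 1.5 ml Tris-HCl pH 7.4 for 1 min at 37°C. Reactions were quenched with acetonitrile, and product was quantified by HPLC-UV against external standards. The no-protein blank rate was subtracted, and rate was expressed per mg protein per min.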

The nature of series [28]: Prodrug conversion in 42 days old female rat liver S9 fractions assessed as paranitrophenol generation rate assessed per mg of protein per min. It is filed as ADME, subcellular, S9 fraction. An outline of the steps: as §6
Series [29] is described as follows: Prodrug conversion in 42 days old female rat brain S9 fractions assessed as conversion of oseltamivir to oseltamivir carboxylate. In kind it is ADME, tissue-based. The method in brief:
as §5

Structures are written as SMILES.

As a reminder, the Cmax is the highest concentration seen after dosing. As for `CCC(CC)O[C@@H]1C=C(C(=O)O)C[C@H](N)[C@H]1NC(C)=O` [OSELTAMIVIR CARBOXYLATE], the Cmax is 75.5 ng/g in series [1]; “BLD” in series [2]; 164 ng/g in [9]; “BLD” in series [10]; 75.5 ng/g in series [11]. For the same compound, the AUC in series [3] is given as 13600; in series [4], 12800; in [6], 145. Besides, the “beta t1/2” value in series [5] is 0.508 h; in [8] it was 1.71 h. Further, the figures for the Kp in series [7] and in series [12] were 0.02 and 0.003, respectively.

As a reminder, the Papp is a coefficient for how fast a substance crosses the barrier. In the case of `CCOC(=O)C1=C[C@@H](OC(CC)CC)[C@H](NC(C)=O)[C@@H](N)C1` [OSELTAMIVIR], the Papp in [13] and in series [15] was 1.01 ×10⁻⁶ cm/s throughout. Besides, the Activity in series [14] is given as 538 nmol; in [16] it was 0.39 pmol/s; in series [16] (BLD = below limit of detection), “BLD”; in series [18], 0.1%; in series [19] it was 0.12%; in series [19] (BLD = below limit of detection) it was “BLD”. Further, the Activity in series [20] was < 0.06%; in [21], 3.79%; in [22], 3.57%; in series [23] it was 0.34 pmol/s; in [24] it was “Active”; in series [25] it was 0.63%. Further, the Activity in series [26] stood at 0.1%; in [27] it was 70 nmol; in [28], 1001 nmol; in series [29], 0.18%. Further, the AUC in series [17] is reported as 5330.

For the origin of these results see ChEMBL document CHEMBL1687750, “Nonclinical pharmacokinetics of oseltamivir and oseltamivir carboxylate in the central nervous system” (Antimicrob Agents Chemother, 2009).
